In the library only some 3.7% were active in any assay of this set; here they are far more common.
hERG protect: hERG rescue from dofetilide block, primary screen, cell-based, CHO-hERG, FluxOR thallium flux, dofetilide IC70 | Voltage-gated inwardly rectifying potassium channel KCNH2 (Homo sapiens), Q12809 | dofetilide IC70 present | activation (rescue from dofetilide block), less the hit threshold, % at 10 µM | 310,000 tested, 0.51% active | AID 1511, 2009;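 active = activation above the mean of controls blocked by dofetilide plus 5 SD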;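 also: thallium influx through hERG after potassium depolarization seen as dye fluorescence rise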
KCNK3 inh: human KCNK3 channel inhibitors, primary screen, CHO cells, FluxOR thallium flux, B-score; Potassium channel subfamily K member 3 (Homo sapiens), O14649; FluxOR fluorescence; active compounds read low; B-score at 10 µM; 340,000 tested, 0.84% active; AID 602410, 2012;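 active = B-score under library mean minus 4 SD, starting fluorescence ratio at most library mean plus 5 SD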;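 also: more negative B-score means stronger inhibition of thallium flux through KCNK3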
Kir21 block: inhibitors of mouse Kir2.1 inward-rectifier potassium channel | Inward rectifier potassium channel 2 (Mus musculus), P35561 | HEK293-Kir2.1, FluxOR thallium flux fluorescence; active compounds read low | B-score at 10 µM | 310,000 tested, 0.85% active | AID 1672, 2009;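 active = fluorescence ratio B-score at or below minus 3 SD of library scores, with starting-brightness B-score within 2 SD, cut at about -4.2 in these data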;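 also: channel flux triggered by added potassium and thallium sulfate stimulus; B-score of peak minus minimum fluorescence over baseline after thallium stimulus; more negative B-score means stronger Kir2.1 block with less thallium influx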
KCNQ1 act: potentiators or activators of KCNQ1 channel, primary screen, cell-based, thallium flux, high-throughput. 310,000 tested, 0.35% active. AID 2648, 2010. Potassium voltage-gated channel subfamily KQT member 1 (Homo sapiens), P51787. CHO-K1 KCNQ1, thallium flux FluxOR fluorescence; active compounds read high. B-score at 10 µM;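 active = fluorescence ratio B-score, a plate-corrected score, at least three library SD, with initial intensity B-score within 5 SD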
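Medium – assay buffer, equal DMSO in all wells · Material – CHO-K1 cell line with stable KCNQ1 potassium channel expression · Signal – kinetic FluxOR thallium fluorescence, 10-s 1-Hz baseline, 110-s post-stimulus read · Compound – single concentration per compound, DMSO matched to controls · Schedule – 37 °C overnight plating, 90-min dark dye load, 20-min compound pretreatment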
KCNQ1 inh: inhibitors of human KCNQ1 channel, primary screen, cell-based, thallium flux, high-throughput; B-score at 10 µM; 310,000 tested, 1.3% active; Potassium voltage-gated channel subfamily KQT member 1 (Homo sapiens), P51787; CHO-K1 KCNQ1, FluxOR thallium flux fluorescence; active compounds read high; AID 2642, 2010;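 active = compounds whose thallium flux B-score, printed positive for inhibition, exceeds three library SD while starting fluorescence stays within three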;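 also: channel opened by potassium depolarization with thallium stimulus after 20 min compound exposure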
KCNK9 inh: KCNK9 potassium channel inhibitors, primary screen, HEK293 cells, thallium flux; B-score at 10 µM; 310,000 tested, 1.2% active; Potassium channel subfamily K member 9 (Homo sapiens), Q9NPC2; FluxOR thallium flux fluorescence; active compounds read low;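 active = ratio B-score over 3 SD below the library mean, with starting fluorescence within 5 SD of its mean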;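 also: negative B-score means less thallium flux so channel inhibition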
Target sequence (Q9NPC2 whole entry, looked up): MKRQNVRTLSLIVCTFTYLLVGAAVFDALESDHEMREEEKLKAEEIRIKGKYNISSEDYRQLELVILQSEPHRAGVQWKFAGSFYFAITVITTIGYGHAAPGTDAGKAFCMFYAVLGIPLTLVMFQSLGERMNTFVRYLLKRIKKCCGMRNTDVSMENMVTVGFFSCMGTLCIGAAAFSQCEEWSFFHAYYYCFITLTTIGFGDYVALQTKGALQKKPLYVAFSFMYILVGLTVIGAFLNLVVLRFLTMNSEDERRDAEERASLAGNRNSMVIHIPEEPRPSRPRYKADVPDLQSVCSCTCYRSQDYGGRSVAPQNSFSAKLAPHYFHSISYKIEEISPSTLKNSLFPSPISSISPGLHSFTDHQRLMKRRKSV
* marks the source's active call; other numbers are inactive results.

How did COc1ccc(F)cc1C(=O)C1CCCN(Cc2c[nH]c3ccccc23)C1 (configuration not stated) do in these assays?
hERG protect: -9.1; KCNK3 inh: inactive; Kir21 block: -2.95; KCNQ1 act: inactive; KCNQ1 inh: inactive; KCNK9 inh: inactive

Results for CC(=O)C1=C(C)NC(SCC(=O)Nc2nc3ccccc3s2)=C(C#N)C1c1ccc(Cl)cc1 (configuration not stated) ?
hERG protect: -7.8; KCNK3 inh: inactive; Kir21 block: -0.01; KCNQ1 act: inactive; KCNQ1 inh: 7*; KCNK9 inh: inactive

How did CC(C)(C)c1ccc(OCC(O)CN2CCc3ccccc3C2)cc1 (configuration not stated) do in these assays?
hERG protect: -17.7; KCNK3 inh: inactive; Kir21 block: -0.28; KCNQ1 act: inactive; KCNQ1 inh: inactive; KCNK9 inh: inactive

What do the screens show for `CCCc1nc2ccccc2c(C(=O)OCC(=O)N2CCc3ccccc32)c1CC`?
hERG protect: -11.2; KCNK3 inh: inactive; Kir21 block: -1.32; KCNQ1 act: inactive; KCNQ1 inh: inactive; KCNK9 inh: -6.59*

How did Oc1c(C=Nc2ccc(Cl)cn2)sc2ccccc12 do in these assays?
hERG protect: -13.4; KCNK3 inh: inactive; Kir21 block: 0; KCNQ1 act: inactive; KCNQ1 inh: inactive; KCNK9 inh: inactive

What do the screens show for `NC[C@H](Cc1ccccc1)NCCCCC1CCCCC1`?
KCNK3 inh: inactive

Results for CCN1CCN(Cc2ccc(NC(=O)c3cc(NC(=O)c4cncc(-c5cccs5)c4)cc(OC)c3)cc2C(F)(F)F)CC1 ?
hERG protect: -27.5; Kir21 block: -0.03; KCNQ1 act: inactive; KCNQ1 inh: 8*; KCNK9 inh: inactive

How did Cc1onc(-c2ccccc2Cl)c1C(=O)N1CCN(C)CC1 do in these assays?
hERG protect: -4.1; KCNK3 inh: inactive; Kir21 block: 2.31; KCNQ1 act: inactive; KCNQ1 inh: inactive; KCNK9 inh: inactive

How did CCN(CC)CCCCCC(=O)Nc1ccccc1C(=O)Nc1ccccc1 do in these assays?
hERG protect: -0.2; KCNK3 inh: inactive; Kir21 block: -0.48; KCNQ1 act: inactive; KCNQ1 inh: inactive; KCNK9 inh: inactive

How did COc1ccc(S(=O)(=O)Nc2cc3c(C(C)=O)c(C)oc3c3ccccc23)cc1 do in these assays?
hERG protect: -10.9; KCNK3 inh: inactive; Kir21 block: 0.93; KCNQ1 act: inactive; KCNQ1 inh: inactive; KCNK9 inh: -7.33*

Results for Cc1cc(C(=O)NC2CCCc3c2cnn3-c2ccc(C(C)(C)C)cc2)nn1C (configuration not stated) ?
hERG protect: -22.8; KCNK3 inh: inactive; Kir21 block: -0.84; KCNQ1 act: inactive; KCNQ1 inh: 8*; KCNK9 inh: inactive

What do the screens show for `N#Cc1ccc(-c2nnnn2-c2ccc3c(c2)OCO3)cc1`?
hERG protect: 4.8*; KCNK3 inh: inactive; Kir21 block: -0.73; KCNQ1 act: inactive; KCNQ1 inh: inactive; KCNK9 inh: inactive

How did Cc1ccc2c(CN(C)Cc3ccc(Cl)cc3Cl)cc(=O)oc2c1 do in these assays?
hERG protect: -9.9; KCNK3 inh: inactive; Kir21 block: 0.1; KCNQ1 act: inactive; KCNQ1 inh: inactive; KCNK9 inh: inactive

Results for C[C@@H](C(=O)NCCc1ccccc1)N1C(=O)N2CCc3c([nH]c4ccccc34)[C@@]2(C)C1=O ?
hERG protect: -7.4; KCNK3 inh: inactive; Kir21 block: -3.23; KCNQ1 act: inactive; KCNQ1 inh: inactive; KCNK9 inh: inactive

Results for CCOC(=O)c1c(C)oc2c1c(C(c1cccnc1)N1CCCCC1)c(O)c1ccccc12 (configuration not stated) ?
hERG protect: -7.4; KCNK3 inh: inactive; Kir21 block: -0.78; KCNQ1 act: inactive; KCNQ1 inh: 6*; KCNK9 inh: inactive

Results for COc1ccccc1OCC(=O)NC1CCCc2ccccc21 (configuration not stated) ?
hERG protect: -10.5; KCNK3 inh: inactive; Kir21 block: -4.88*; KCNQ1 act: inactive; KCNQ1 inh: inactive; KCNK9 inh: inactive

How did COc1ccc(C(=O)N/N=C/c2ccccc2OC(=O)c2ccccc2)cc1 do in these assays?
hERG protect: -8.3; KCNK3 inh: inactive; Kir21 block: 0.32; KCNQ1 act: inactive; KCNQ1 inh: inactive; KCNK9 inh: -13.7*

How did CC1CCc2nc3ccccc3c(C(=O)OCC(=O)N3CCc4ccccc43)c2C1 (configuration not stated) do in these assays?
hERG protect: -2.6; KCNK3 inh: inactive; Kir21 block: 0; KCNQ1 act: inactive; KCNQ1 inh: inactive; KCNK9 inh: inactive

How did O=C(Nc1ccc(OCC(F)(F)C(F)F)c(C(F)(F)F)c1)c1ccccc1 do in these assays?
hERG protect: -8.3; KCNK3 inh: inactive; Kir21 block: 0.73; KCNQ1 act: inactive; KCNQ1 inh: inactive; KCNK9 inh: inactive

How did CCC(C)n1c(SC(C)C#N)nc2ccccc2c1=O (configuration not stated) do in these assays?
hERG protect: 5.0*; KCNK3 inh: inactive; Kir21 block: -3.81; KCNQ1 act: inactive; KCNQ1 inh: inactive; KCNK9 inh: inactive

What do the screens show for `COc1ccc(C)cc1-n1c(=O)c2ccccc2c2ccccc2c1=O`?
hERG protect: -13.4; KCNK3 inh: inactive; Kir21 block: 0.14; KCNQ1 act: inactive; KCNQ1 inh: inactive; KCNK9 inh: -8.03*

How did CCCN1C(=O)c2ccccc2NC1c1ccc(Br)cc1 (configuration not stated) do in these assays?
hERG protect: -3.6; KCNK3 inh: inactive; Kir21 block: -0.68; KCNQ1 act: inactive; KCNQ1 inh: inactive; KCNK9 inh: inactive

Results for C=CCn1c(=NC(=O)CN2C(=O)CCC2=O)sc2cccc(OC)c21 ?
hERG protect: -6.9; KCNK3 inh: inactive; Kir21 block: -0.05; KCNQ1 act: inactive; KCNQ1 inh: inactive; KCNK9 inh: inactive

What do the screens show for `Cn1c(=O)c2c(nc(N/N=C/c3ccc(OC(=O)c4ccco4)cc3)n2Cc2ccccc2)n(C)c1=O`?
hERG protect: -7.8; KCNK3 inh: inactive; Kir21 block: -0.26; KCNQ1 act: inactive; KCNQ1 inh: inactive; KCNK9 inh: inactive

Results for Cc1cc(C(C#N)c2ccc(Cl)cc2)c(Cl)cc1NC(=O)c1cc(I)cc(I)c1O (configuration not stated) ?
hERG protect: -26.2; KCNK3 inh: inactive; Kir21 block: -0.73; KCNQ1 act: 8*; KCNQ1 inh: inactive; KCNK9 inh: inactive

How did COc1ccc(NC2CCCN(C(=O)c3ccc(C(C)=O)s3)C2)cc1 (configuration not stated) do in these assays?
hERG protect: -5.9; KCNK3 inh: inactive; Kir21 block: 0.03; KCNQ1 act: inactive; KCNQ1 inh: inactive; KCNK9 inh: inactive

Results for CCCCN(C(=O)c1ccc(C)o1)c1c(N)n(CC(C)C)c(=O)[nH]c1=O ?
KCNK3 inh: inactive

What do the screens show for `CCN(CC)S(=O)(=O)c1ccc(OC)c(NC(=O)c2cc([N+](=O)[O-])ccc2Cl)c1`?
hERG protect: -9.3; KCNK3 inh: inactive; Kir21 block: 0.65; KCNQ1 act: inactive; KCNQ1 inh: inactive; KCNK9 inh: inactive
